{"source": "ChEMBL document CHEMBL1129686", "about": "“(S)-(-)-5-ethynyl-3-(1-methyl-2-pyrrolidinyl)pyridine maleate (SIB-1508Y): a novel anti-parkinsonian agent with selectivity for neuronal nicotinic acetylcholine receptors” (J Med Chem, 1996)", "key": {"[1]": {"molecular_target": "Neuronal nicotinic acetylcholine receptor", "test": "Binding affinity at NAChRs was determined by measuring the displacement of ([3H]Nic) from a preparation of rat cortical membranes.; call rule not given here", "type": "cell membranes, Membrane"}, "[2]": {"molecular_target": "T1, Neuronal acetylcholine receptor; alpha3/beta4 (Homo sapiens, UniProt P30926+P32297)", "T1 sequence (P30926 whole entry)": "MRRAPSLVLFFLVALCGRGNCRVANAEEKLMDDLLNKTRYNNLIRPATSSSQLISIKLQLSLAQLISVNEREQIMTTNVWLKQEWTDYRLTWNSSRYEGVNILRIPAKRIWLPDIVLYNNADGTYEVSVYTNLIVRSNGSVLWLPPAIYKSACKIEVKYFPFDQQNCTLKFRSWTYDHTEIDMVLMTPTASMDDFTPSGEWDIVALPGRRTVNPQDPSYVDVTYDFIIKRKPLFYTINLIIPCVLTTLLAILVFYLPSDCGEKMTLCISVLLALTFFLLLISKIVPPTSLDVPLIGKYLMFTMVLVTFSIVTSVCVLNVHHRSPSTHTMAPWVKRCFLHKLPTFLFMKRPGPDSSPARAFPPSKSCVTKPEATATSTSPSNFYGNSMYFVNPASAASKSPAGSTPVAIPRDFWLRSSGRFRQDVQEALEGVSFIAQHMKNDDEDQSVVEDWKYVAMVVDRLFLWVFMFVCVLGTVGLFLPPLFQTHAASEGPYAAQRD", "T1 sequence (P32297 whole entry)": "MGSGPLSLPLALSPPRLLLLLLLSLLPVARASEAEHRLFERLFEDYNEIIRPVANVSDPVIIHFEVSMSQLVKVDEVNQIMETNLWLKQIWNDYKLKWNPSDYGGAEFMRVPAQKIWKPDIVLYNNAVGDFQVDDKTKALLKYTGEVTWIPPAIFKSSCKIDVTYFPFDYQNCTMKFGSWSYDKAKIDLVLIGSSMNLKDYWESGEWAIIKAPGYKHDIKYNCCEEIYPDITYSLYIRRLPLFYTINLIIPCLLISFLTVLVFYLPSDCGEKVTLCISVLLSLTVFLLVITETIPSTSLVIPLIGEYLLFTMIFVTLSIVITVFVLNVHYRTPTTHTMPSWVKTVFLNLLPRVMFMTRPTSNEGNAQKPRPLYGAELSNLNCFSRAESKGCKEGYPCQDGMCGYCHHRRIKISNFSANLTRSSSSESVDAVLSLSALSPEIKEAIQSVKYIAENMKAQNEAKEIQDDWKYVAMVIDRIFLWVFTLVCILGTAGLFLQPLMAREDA", "test": "The compound was tested on recombinant human alpha3-beta4 cell lines of Human embryonic kidney for nicotinic acetylcholine receptor agonist functional potency", "method_in_brief": "(§1)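 Stably transfected human recombinant NAChR cell lines: HEK293 for α2β4, α3β4, α4β4 and α4β2; human RD cells for fetal α1β1γδ muscle receptor. Agonist-evoked Ca2+ entry read as change in [Ca2+]i with fluo-3. Highest concentration tested 300 μM.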"}, "Rattus norvegicus": {"organism": "Rattus norvegicus", "test": "The efficiency of the compound (300 micro M) to stimulate ([3H]DA) release", "type": "functional"}, "[3]": {"molecular_target": "T2, Neuronal acetylcholine receptor; alpha4/beta4 (Homo sapiens, UniProt P30926+P43681)", "test": "The compound was tested on recombinant human alpha4-beta4 cell lines of Human embryonic kidney for nicotinic acetylcholine receptor agonist functional potency", "method_in_brief": "as §1"}, "[4]": {"molecular_target": "Muscarinic acetylcholine receptor", "test": "Muscarinic acetylcholine receptor binding (rat cortical membranes) was determined by displacement of [3H]quinuclidinyl benzylate [3H]QNB)"}, "[5]": {"molecular_target": "Acetylcholine receptor; alpha1/beta1/delta/gamma (Homo sapiens, UniProt P02708+P07510+P11230+Q07001)", "sequence (P02708 whole entry)": "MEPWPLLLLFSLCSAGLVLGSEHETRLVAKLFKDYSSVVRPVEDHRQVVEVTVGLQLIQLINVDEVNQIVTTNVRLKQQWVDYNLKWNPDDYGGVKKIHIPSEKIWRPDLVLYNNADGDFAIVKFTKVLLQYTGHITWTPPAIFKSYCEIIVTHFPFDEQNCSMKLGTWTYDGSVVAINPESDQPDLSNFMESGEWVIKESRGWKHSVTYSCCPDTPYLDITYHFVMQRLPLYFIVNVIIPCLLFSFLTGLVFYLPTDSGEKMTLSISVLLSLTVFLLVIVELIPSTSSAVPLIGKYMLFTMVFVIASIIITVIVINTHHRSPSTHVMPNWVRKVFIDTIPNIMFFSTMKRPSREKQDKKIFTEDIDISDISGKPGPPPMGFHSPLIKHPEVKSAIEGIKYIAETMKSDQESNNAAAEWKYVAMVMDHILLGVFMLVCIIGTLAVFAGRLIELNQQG", "sequence (P07510 whole entry)": "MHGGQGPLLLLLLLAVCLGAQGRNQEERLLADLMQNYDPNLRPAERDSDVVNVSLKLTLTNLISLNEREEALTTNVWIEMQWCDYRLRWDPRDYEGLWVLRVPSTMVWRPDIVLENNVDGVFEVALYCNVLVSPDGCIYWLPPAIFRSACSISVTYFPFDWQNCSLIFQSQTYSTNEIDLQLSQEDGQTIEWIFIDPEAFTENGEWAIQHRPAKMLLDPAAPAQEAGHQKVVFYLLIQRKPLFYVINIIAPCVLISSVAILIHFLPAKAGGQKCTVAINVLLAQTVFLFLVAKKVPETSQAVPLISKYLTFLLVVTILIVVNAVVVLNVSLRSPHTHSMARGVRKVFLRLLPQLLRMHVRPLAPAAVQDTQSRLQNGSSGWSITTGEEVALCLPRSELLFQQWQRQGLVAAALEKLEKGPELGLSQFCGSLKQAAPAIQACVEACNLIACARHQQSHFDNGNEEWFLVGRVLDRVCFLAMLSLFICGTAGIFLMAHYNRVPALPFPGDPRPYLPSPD", "sequence (P11230 whole entry)": "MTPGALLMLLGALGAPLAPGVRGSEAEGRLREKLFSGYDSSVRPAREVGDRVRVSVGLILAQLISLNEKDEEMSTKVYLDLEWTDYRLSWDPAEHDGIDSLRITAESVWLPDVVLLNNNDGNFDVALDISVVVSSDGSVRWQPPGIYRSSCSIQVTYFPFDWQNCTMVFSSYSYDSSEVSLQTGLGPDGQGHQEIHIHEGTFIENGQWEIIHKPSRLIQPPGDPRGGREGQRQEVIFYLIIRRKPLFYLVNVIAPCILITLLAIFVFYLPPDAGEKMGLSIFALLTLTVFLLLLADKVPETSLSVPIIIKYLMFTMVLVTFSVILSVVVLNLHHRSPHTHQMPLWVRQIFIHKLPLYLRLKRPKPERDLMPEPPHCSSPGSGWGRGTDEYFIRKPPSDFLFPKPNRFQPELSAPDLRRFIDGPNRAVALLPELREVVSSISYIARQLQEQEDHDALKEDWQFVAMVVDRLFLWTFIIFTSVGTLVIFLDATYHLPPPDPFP", "sequence (Q07001 whole entry)": "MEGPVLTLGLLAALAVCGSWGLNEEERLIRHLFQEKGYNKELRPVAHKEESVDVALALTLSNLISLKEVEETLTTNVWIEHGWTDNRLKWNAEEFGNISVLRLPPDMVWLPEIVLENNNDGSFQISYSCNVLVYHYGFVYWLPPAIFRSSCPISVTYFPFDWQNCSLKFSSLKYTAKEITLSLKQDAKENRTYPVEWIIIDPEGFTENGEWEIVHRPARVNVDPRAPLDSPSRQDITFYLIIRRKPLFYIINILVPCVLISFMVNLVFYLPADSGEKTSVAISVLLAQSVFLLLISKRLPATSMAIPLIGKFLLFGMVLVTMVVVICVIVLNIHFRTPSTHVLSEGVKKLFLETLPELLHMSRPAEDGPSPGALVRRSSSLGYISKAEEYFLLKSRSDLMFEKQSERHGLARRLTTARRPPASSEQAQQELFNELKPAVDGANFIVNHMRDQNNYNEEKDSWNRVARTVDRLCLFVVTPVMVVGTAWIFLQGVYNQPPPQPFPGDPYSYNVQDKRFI", "test": "(§2) The compound was tested on recombinant human alpha-1-beta-1-gamma-delta cell lines of […] for nicotinic acetylcholine receptor agonist functional potency"}, "[6]": {"molecular_target": "T3, Nicotinic acetylcholine receptor alpha2/beta4 (Homo sapiens, UniProt P30926+Q15822)", "T3 sequence (P02708 whole entry)": "as the sequence (P02708 whole entry) above", "T3 sequence (P30926 whole entry)": "as the sequence (P30926 whole entry) above", "test": "The compound was tested on recombinant human alpha2-beta4 cell lines of Human embryonic kidney for nicotinic acetylcholine receptor agonist functional potency", "method_in_brief": "as §1"}, "[7]": {"molecular_target": "T3, Nicotinic acetylcholine receptor alpha2/beta4", "test": "The compound was tested on recombinant human alpha2-beta4 cell lines of HUman embryonic kidney for nicotinic acetylcholine receptor agonist efficacy"}, "[8]": {"molecular_target": "Neuronal acetylcholine receptor; alpha4/beta2 (Homo sapiens, UniProt P17787+P43681)", "sequence (P17787 whole entry)": "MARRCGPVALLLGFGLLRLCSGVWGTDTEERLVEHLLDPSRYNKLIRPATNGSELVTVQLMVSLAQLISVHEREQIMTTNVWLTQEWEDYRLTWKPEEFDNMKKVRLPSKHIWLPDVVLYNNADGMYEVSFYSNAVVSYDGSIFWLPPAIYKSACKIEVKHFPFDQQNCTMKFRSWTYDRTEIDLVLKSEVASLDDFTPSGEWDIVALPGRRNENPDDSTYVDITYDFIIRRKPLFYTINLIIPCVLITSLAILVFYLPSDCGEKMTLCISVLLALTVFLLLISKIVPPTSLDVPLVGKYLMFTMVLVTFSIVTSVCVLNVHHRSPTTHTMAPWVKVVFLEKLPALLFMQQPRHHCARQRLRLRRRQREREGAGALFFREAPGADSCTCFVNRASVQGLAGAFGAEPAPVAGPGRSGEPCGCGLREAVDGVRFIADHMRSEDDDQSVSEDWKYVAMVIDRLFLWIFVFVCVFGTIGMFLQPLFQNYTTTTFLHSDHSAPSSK", "sequence (P43681 whole entry)": "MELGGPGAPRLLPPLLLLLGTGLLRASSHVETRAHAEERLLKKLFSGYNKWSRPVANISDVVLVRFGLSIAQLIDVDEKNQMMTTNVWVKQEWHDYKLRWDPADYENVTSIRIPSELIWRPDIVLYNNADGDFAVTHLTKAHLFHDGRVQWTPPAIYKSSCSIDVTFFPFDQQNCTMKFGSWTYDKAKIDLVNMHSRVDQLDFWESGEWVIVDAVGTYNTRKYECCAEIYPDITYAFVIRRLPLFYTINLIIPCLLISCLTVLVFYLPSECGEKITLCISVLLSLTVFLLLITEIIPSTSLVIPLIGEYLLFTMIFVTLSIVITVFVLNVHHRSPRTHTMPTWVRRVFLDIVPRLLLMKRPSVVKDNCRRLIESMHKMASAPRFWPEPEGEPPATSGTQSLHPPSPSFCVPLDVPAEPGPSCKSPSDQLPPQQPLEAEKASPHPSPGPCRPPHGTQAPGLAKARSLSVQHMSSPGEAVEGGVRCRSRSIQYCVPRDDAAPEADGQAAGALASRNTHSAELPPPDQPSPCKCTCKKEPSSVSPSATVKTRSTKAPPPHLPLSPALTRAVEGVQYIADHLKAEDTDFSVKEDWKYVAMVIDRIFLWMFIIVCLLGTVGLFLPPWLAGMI", "test": "The compound was tested on recombinant human alpha4-beta2 cell lines of Human embryonic kidney for nicotinic acetylcholine receptor agonist functional potency; IA=inactive", "method_in_brief": "as §1"}, "[9]": {"molecular_target": "T2, Neuronal acetylcholine receptor; alpha4/beta4", "test": "The compound was tested on recombinant human alpha4-beta4 cell lines of HUman embryonic kidney for nicotinic acetylcholine receptor agonist functional potency", "method_in_brief": "as §1"}, "[10]": {"molecular_target": "T1, Neuronal acetylcholine receptor; alpha3/beta4", "test": "The compound was tested on recombinant human alpha3-beta4 cell lines of HUman embryonic kidney for nicotinic acetylcholine receptor agonist functional potency", "method_in_brief": "as §1"}, "[11]": {"molecular_target": "Muscle-type nicotinic acetylcholine receptor", "test": "as §2"}}, "note": "Where “and” joins values, the source holds several entries; their conditions need not be identical. Identical values can stand only once.", "data": [{"compound": "C#Cc1cncc(C2CCCN2C)c1", "note": "(stereo not given)", "values": [{"measurement": "IC50", "setting": "[1]", "result": 0.0046, "unit": "µM"}, {"measurement": "EC50", "setting": "[2]", "result": "41 µM and 34 µM"}, {"measurement": "Release", "setting": "Rattus norvegicus", "result": 143, "unit": "%"}, {"measurement": "EC50", "setting": "[3]", "result": "25 µM and 23 µM"}, {"measurement": "IC50", "setting": "[4]", "result": 10.1, "unit": "µM"}, {"measurement": "EC50", "setting": "[5]", "result": "52 µM and 53 µM"}, {"measurement": "EC50", "setting": "[6]", "result": "15 µM and 39 µM"}]}, {"compound": "CCc1cncc(C2CCCN2C)c1", "note": "(stereo not given)", "values": [{"measurement": "IC50", "setting": "[1]", "result": 0.011, "unit": "µM"}, {"measurement": "Release", "setting": "Rattus norvegicus", "result": 27.5, "unit": "%"}, {"measurement": "IC50", "setting": "[4]", "result": 5.8, "unit": "µM"}]}, {"compound": "C#Cc1cncc([C@@H]2CCCN2C)c1", "note": "[ALTINICLINE]", "values": [{"measurement": "IC50", "setting": "[1]", "result": 0.003, "unit": "µM"}, {"measurement": "EC50", "setting": "[2]", "result": "23 µM and 52 µM"}, {"measurement": "Release", "setting": "Rattus norvegicus", "result": 163, "unit": "%"}, {"measurement": "EC50", "setting": "[3]", "result": "9 µM and 26 µM"}, {"measurement": "IC50", "setting": "[4]", "result": 8.9, "unit": "µM"}, {"measurement": "EC50", "setting": "[6]", "result": "5 µM and 49 µM"}]}, {"compound": "CN1CCCC1c1cncc(Br)c1", "note": "(stereo not given)", "values": [{"measurement": "IC50", "setting": "[1]", "result": 0.019, "unit": "µM"}, {"measurement": "Release", "setting": "Rattus norvegicus", "result": 69, "unit": "%"}, {"measurement": "IC50", "setting": "[4]", "result": 1.6, "unit": "µM"}]}, {"compound": "C#Cc1cncc([C@H]2CCCN2C)c1", "values": [{"measurement": "IC50", "setting": "[1]", "result": 0.075, "unit": "µM"}, {"measurement": "EC50", "setting": "[2]", "result": 68, "unit": "µM"}, {"measurement": "Release", "setting": "Rattus norvegicus", "result": 55, "unit": "%"}, {"measurement": "Efficacy", "setting": "[7]", "result": 9, "unit": "%"}, {"measurement": "EC50", "setting": "[8]", "result": "Not Active"}, {"measurement": "IC50", "setting": "[4]", "result": 4.5, "unit": "µM"}, {"measurement": "EC50", "setting": "[9]", "result": "31 µM and 8 µM"}, {"measurement": "EC50", "setting": "[6]", "result": 29, "unit": "µM"}, {"measurement": "EC50", "setting": "[10]", "result": 68, "unit": "µM"}]}, {"compound": "CN1CCC[C@H]1c1cccnc1", "note": "[NICOTINE]", "values": [{"measurement": "EC50", "setting": "[11]", "result": 65, "unit": "µM"}, {"measurement": "EC50", "setting": "[6]", "result": 10, "unit": "µM"}]}]}
